The record followed here is ChEMBL document CHEMBL4028805, “Phenylthiazole Antibacterial Agents Targeting Cell Wall Synthesis Exhibit Potent Activity in Vitro and in Vivo against Vancomycin-Resistant Enterococci” (J Med Chem, 2017).

What is called MIC is the lowest concentration that inhibits growth of the organism. A lower MIC goes with greater potency. A word on the MIC50: it is an inhibitory concentration at the 50% level, which refers to growth in some studies and to a panel of isolates in others. Low readings indicate greater potency, high ones weaker potency.

In brackets after ≈: the same amount, converted by molar mass. Activity calls are given as the source filed them.

In data set [1] the test system is Escherichia coli. The data set can be described thus: Antibacterial activity against Escherichia coli 1411 after 18 to 22 hrs in absence of colistin by broth microdilution method. The data set is classed as functional. The method, boiled down: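 Broth microdilution per CLSI guidelines. Gram-negatives grown in TSB. Each strain tested alone and again with colistin at ¼ × MIC to permeabilize the outer membrane. Plates incubated at 37 °C for 18–22 h. MIC read as the lowest concentration showing no visible growth.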
Background: Broth dilution looks for growth in wells or tubes with falling amounts of substance.

The test system of data set [2] is Escherichia coli. The data set can be described thus: Antibacterial activity against Escherichia coli 1411 harboring delta-acrAB after 18 to 22 hrs in absence of colistin by broth microdilution method. Type of data set: functional.
Data set [3] has as its system Enterococcus faecium. The data set can be described thus: Antibacterial activity against vancomycin-resistant Enterococcus faecium ATCC 700221 after 18 to 22 hrs in absence of colistin by broth microdilution method. Type of data set: functional.
The test system of data set [4] is Enterococcus faecium. The experiment in a line: Antibacterial activity against Enterococcus faecium clinical isolates after 18 to 22 hrs by broth microdilution method. The data set is classed as functional. The method, boiled down:
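Enterococcus faecium grown in BHI. MIC by CLSI broth microdilution, 37 °C for 18–22 h. Lowest concentration with no visible growth taken as MIC, reported as MIC50 across the isolates.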

Data set [5] concerns Enterococcus faecium. The data set can be described thus: Bactericidal activity against Vancomycin-resistant Enterococcus faecium clinical isolates after 18 to 22 hrs by broth microdilution method. The data set is classed as functional. The method, boiled down: (§1)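 MBC follows the broth microdilution MIC. 5 μL aliquots spotted onto TSA (E. faecalis) or BHI agar (E. faecium), incubated 37 °C for 18–22 h. MBC is the concentration giving >99% reduction in bacterial count. MBC50 is the value for 50% of isolates.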

The subject of data set [6] is Enterococcus faecium. The data set can be described thus: Bactericidal activity against Enterococcus faecium after 18 to 22 hrs by broth microdilution method. The data set is classed as functional. The method, boiled down:
(§2)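 MBC determined after the broth microdilution MIC. 5 μL aliquots plated onto TSA (E. faecalis) or BHI agar (E. faecium) and incubated at 37 °C for 18–22 h. MBC is the concentration giving >99% reduction in cell count, reported as MBC50.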

The subject of data set [7] is Enterococcus faecalis. The experiment in a line: Bactericidal activity against Enterococcus faecalis clinical isolates after 18 to 22 hrs by broth microdilution method. The data set is classed as functional. The gist of the method: as §2
Data set [8] relates to Enterococcus faecalis. The data set can be described thus: Bactericidal activity against vancomycin-resistant Enterococcus faecalis clinical isolates after 18 to 22 hrs by broth microdilution method. Type of data set: functional. The method, boiled down: as §1
Data set [9] deals with Enterococcus faecalis. The data set can be described thus: Bacteriostatic activity against vancomycin-resistant Enterococcus faecalis HM-201 assessed as reduction in CFU at 4 times MIC after 24 hrs. The data set is classed as functional. The gist of the method:
(§3)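 Late-log cells diluted to ~5 × 10^6 CFU/mL and exposed in triplicate to 4 × MIC, in TSB (E. faecalis HM-201) or BHI (E. faecium ATCC 700221) at 37 °C. Sampled at 0, 2, 4, 6, 8, 10, 12 and 24 h, diluted serially in PBS and plated on TSA or BHI agar. CFU/mL counted after 18–22 h. DMSO served as negative control.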

The subject of data set [10] is Enterococcus faecium. The experiment in a line: Bacteriostatic activity against vancomycin-resistant Enterococcus faecium ATCC 700221 assessed as reduction in CFU at 4 times MIC after 24 hrs. The data set is classed as functional. The method, boiled down:
as §3

For data set [11], the system named is Enterococcus faecium. The experiment in a line: Antibacterial activity against vancomycin-resistant Enterococcus faecium ATCC HM-968 assessed as ratio of MIC after and before 3 serial passages measured after 18 hrs by broth microdillution method. Type of data set: functional. The method, boiled down: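 Multi-step resistance selection: 0.5 McFarland suspension diluted 1:300 in BHI to a starting 1 × 10^5 CFU/mL. Broth microdilution MIC repeated for 14 passages over two weeks, each reseeded at ~5 × 10^5 CFU/mL from the sub-inhibitory well of the previous passage. Serial dilutions in triplicate, 37 °C for at least 18 h, MIC read visually. Resistance defined as a >4-fold MIC rise.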

A further data set relates to Caenorhabditis elegans. The experiment in a line: Toxicity in Caenorhabditis elegans AU37 assessed as worm survival at 20 ug/ml after 24 hrs by microscopic analysis. The note with it: caenorhabditis elegans, 24 h. The method, boiled down: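 Adult C. elegans AU37, 15–20 per well, exposed in triplicate to 10 or 20 μg/mL, with sterile water as negative control. Viability checked by microscopy. Result reported as percent viable worms after 24 h exposure.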

The test system of data set [12] is Enterococcus faecium. The experiment in a line: Ratio of MBC50 to MIC50 for Enterococcus faecium clinical isolates. Type of data set: functional. The method, boiled down:
(§4)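 MIC by CLSI broth microdilution in TSB (E. faecalis) or BHI (E. faecium), 37 °C for 18–22 h, taken as the lowest concentration without visible growth. For MBC, 5 μL aliquots were spotted onto TSA (E. faecalis) or BHI agar (E. faecium) and incubated 37 °C for 18–22 h; MBC is the concentration giving >99% drop in count. MIC50/MBC50 cover 50% of isolates.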

The subject of data set [13] is Enterococcus faecalis. The data set can be described thus: Ratio of MBC50 to MIC50 for Enterococcus faecalis clinical isolates. The data set is classed as functional. The gist of the method:
as §4

In data set [14] the test system is Enterococcus faecalis. The data set can be described thus: Antibacterial activity against vancomycin-resistant Enterococcus faecalis ATCC 51299 after 14 serial passages measured after 18 hrs by broth microdillution method. The data set is classed as functional. The method, boiled down:
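Multi-step selection over 14 passages in two weeks. McFarland 0.5 inoculum diluted 1:300 in TSB (E. faecalis) or BHI (E. faecium) to 1 × 10^5 CFU/mL. Each passage reinoculated at ~5 × 10^5 CFU/mL from the sub-inhibitory well of the previous plate. Compounds serially diluted in triplicate, incubated ≥18 h at 37 °C, MIC read visually. Resistance defined as >4-fold MIC rise.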

Regarding `CC(=O)NC[C@H]1CN(c2ccc(N3CCOCC3)c(F)c2)C(=O)O1` [LINEZOLID], the MIC was over 128 µg/mL with Escherichia coli [1], 8 µg/mL (≈ 23.7 µM) in the data set on Escherichia coli [2] and 0.5 µg/mL (≈ 1.48 µM) in the data set on Enterococcus faecium [3]. This compound returned an MIC50 with Enterococcus faecium [4] of 2 µg/mL (≈ 5.93 µM). Besides, the MBC50 amounted to 128 µg/mL (≈ 379 µM) against Enterococcus faecium [5], 16 µg/mL (≈ 47.4 µM) in the data set on Enterococcus faecium [6], 64 µg/mL (≈ 190 µM) in the data set with Enterococcus faecalis [7] and 64 µg/mL (≈ 190 µM) against Enterococcus faecalis [8]. Further, the result in the data set with Enterococcus faecalis [9], with Enterococcus faecium [10] and in the data set with Enterococcus faecalis [14] was Active. The Ratio in the data set with Enterococcus faecium [11] was 1; in the data set with Enterococcus faecium [12], over 4; in the data set on Enterococcus faecalis [13], over 4. Also, in the data set on Caenorhabditis elegans, the Activity result is listed as “Non-Toxic”.
